From ChEMBL document CHEMBL1139213, “Antimicrobial arylcoumarins from Asphodelus microcarpus” (2007)
≈ marks a conversion by molar mass, not a printed value.

Legend:
Type in all cases: functional
Staphylococcus aureus = test: Antibacterial activity against Staphylococcus aureus IAM1011
How it was run: (§1)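 Broth microdilution MIC. Bacteria grown 16 h on BHI agar, suspended in MH broth at about (3-6) × 10^6 cfu/mL. Test materials applied at 20–100 mg/mL (as stated, before dilution), serially 2-fold diluted, then mixed with the bacterial suspension. Incubated 24 h at 37°C before MIC read-out. Positive controls: ampicillin for S. aureus and E. coli, penicillin G for P. aeruginosa.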

Escherichia coli = test: Antibacterial activity against Escherichia coli IAM1257; how it was run: as §1
Pseudomonas aeruginosa = test: Antibacterial activity against Pseudomonas aeruginosa IAM1058; how it was run: as §1
Candida albicans = test: Antifungal activity against Candida albicans IAM1099
Botrytis cinerea = test: Antifungal activity against Botrytis cinerea IAM1069

Molecule	MIC (Staphylococcus aureus) [µg/mL]	MIC (Escherichia coli) [µg/mL]	MIC (Pseudomonas aeruginosa) [µg/mL]	MIC (Candida albicans) [µg/mL]	MIC (Botrytis cinerea) [µg/mL]	Activity (Botrytis cinerea) [µg/mL]
O=c1oc2cc(O)ccc2c(O)c1-c1ccc(O[C@@H]2O[C@H](CO)[C@@H](O)[C@H](O)[C@H]2O)cc1O	128 (≈ 285 µM)	128 (≈ 285 µM)	256 (≈ 571 µM)	512 (≈ 1140 µM)	1020 (≈ 2280 µM)	
CC1(C)S[C@@H]2[C@H](NC(=O)[C@H](N)c3ccccc3)C(=O)N2[C@H]1C(=O)O [AMPICILLIN]	< 0.5	1 (≈ 2.86 µM)				
O=c1oc2cc(O)ccc2c(O)c1-c1ccc(O)cc1O [ASPHODELIN A]	16 (≈ 55.9 µM)	4 (≈ 14 µM)	8 (≈ 27.9 µM)	64 (≈ 224 µM)	128 (≈ 447 µM)	
CC1(C)S[C@@H]2[C@H](NC(=O)Cc3ccccc3)C(=O)N2[C@H]1C(=O)O [PENICILLIN G]			1 (≈ 2.99 µM)			
NYSTATIN				< 0.5		< 0.5
